Rows were chosen to be rich in hits. Some 2.1% of all compounds tested hit in one or more screens of this group.
M5 PAM – potentiates acetylcholine response at human M5 receptor. P08912. CHO-K1 hM5, Fluo-8 calcium, ACh EC20 PAM; 0% = ACh EC20, 100% = ACh EC100. activation, % at 3 µM. hit rate 0.3% among 360,000;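 active means activation above the run cutoff, the mean activation of all test compounds plus 3 SD, cut at about 18% in these data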
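Test system: CHO-K1 hM5 cells / Doses: single-point, 3 µM nominal / Times: Post-acetylcholine fluorescence recording 140 s / Technique: Fluo-8 calcium fluorescence / Measure: Max/basal fluorescence ratio as % of EC20–EC100 ACh window / Benchmarks: low control EC20 acetylcholine (0%), high control EC100 acetylcholine (100%) / Replicates: one well per compound, no replicates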
CHRM1 PAM – human CHRM1 positive allosteric modulation; hit rate 0.088% among 360,000; AID 588819; CHO-K1 hM1, Fluo-8 calcium fluorescence, ACh EC20; 0% = ACh EC20, 100% = maximal ACh; P11229; activation, % at 3 µM; in the data active means activation above about 19%, passing the limit was not always enough
Target sequence (P11229 whole entry, looked up): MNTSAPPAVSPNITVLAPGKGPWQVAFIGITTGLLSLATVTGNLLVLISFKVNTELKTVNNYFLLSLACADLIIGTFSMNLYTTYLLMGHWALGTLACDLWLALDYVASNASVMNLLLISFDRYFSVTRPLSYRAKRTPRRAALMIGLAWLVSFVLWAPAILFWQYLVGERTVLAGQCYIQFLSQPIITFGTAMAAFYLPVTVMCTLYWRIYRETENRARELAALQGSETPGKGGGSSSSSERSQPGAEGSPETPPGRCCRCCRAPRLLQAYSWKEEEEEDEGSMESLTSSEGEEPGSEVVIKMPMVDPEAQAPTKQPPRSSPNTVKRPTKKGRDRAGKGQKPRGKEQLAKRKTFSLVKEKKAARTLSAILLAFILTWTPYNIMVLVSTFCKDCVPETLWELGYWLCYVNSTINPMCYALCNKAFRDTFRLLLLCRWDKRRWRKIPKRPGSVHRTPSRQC
M5 antag – CHRM5 antagonism in calcium assay; P08912; CHO-hM5 cells, Fluo-8 calcium fluorescence, ACh EC80; inhibition, % at 3 µM; hit rate 0.59% among 360,000;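 active means inhibition above a per-plate cutoff, the mean of that plate's test compounds plus 3 SD, cut at about 27% in these data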
M1 antag – human CHRM1 antagonism. P11229. CHO-K1 hM1, Fluo-8 calcium fluorescence, ACh EC80 antagonist. inhibition, % at 3 µM. hit rate 1.3% among 360,000. AID 588852;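 active means percent inhibition above its own plate's cutoff, namely the mean of that plate's compound wells plus 3 SD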;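 further: peak over basal fluorescence ratio during 140 s after agonist addition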
M1 ag – human M1 muscarinic receptor agonism | CHO-K1 hM1, Fluo-8 calcium fluorescence, agonist mode; 0% DMSO, 100% acetylcholine EC100 | hit rate 0.33% among 360,000 | AID 588814 | activation, % at 3 µM;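 active means activation above the run's mean compound activation plus 3 SD, cut at about 16% in these data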;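 further: peak over basal fluorescence ratio within a 140 s kinetic read after compound addition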
CHRM5 agonist – agonists of human muscarinic M5 receptor (CHRM5); CHO-K1 hM5 cells, Fluo-8 calcium fluorescence; 0% DMSO wells, 100% maximal acetylcholine response; activation, % at 3 µM; hit rate 0.19% among 360,000; AID 624037;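 active means activation above the run's mean over test compounds plus 3 SD, cut at about 23% in these data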;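 further: signal is peak over basal fluorescence ratio across the kinetic read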
Large screens that a line does not name were inactive.

CCC(=O)Nn1cnc2c(c1=O)C1(CCCCC1)Cc1ccccc1-2	M5 PAM 18.1
Nc1cc(-c2ccccc2)n2c(n1)nc1ccccc12	M1 antag 92
c1ccc(-c2csc3ncnc(NCCCN4CCOCC4)c23)cc1	none
COc1ccc(S(=O)(=O)N(CC(N)=O)C2CCCCC2)cc1Cl	none
C[C@H]1CN=C(N(C)C)N1CC1CCC(C(C)(C)C)CC1 (some centres not stated)	M1 antag 51.4
Cc1ccc(NC(=O)CSc2ncc(S(=O)(=O)c3ccccc3)c(=O)[nH]2)cc1C	none
CCN(CC)C1CCN(C(=O)c2cc(COc3ccc(-n4cncn4)cc3)on2)C1 (configuration not stated)	M1 antag 42.2
CC(=O)c1c(C)[nH]c(C)c1C(C)=O	M5 PAM 27.2
CN1C(=O)N(c2ccc(Cl)cc2)C(C)(O)CC1(C)C (configuration not stated)	M5 PAM 24.7
CCCCNC(=O)Nc1ccc2c(c1)N(C)C(=O)c1ccccc1S2	none
COc1cc(/C=C2\SC(=S)N(NC(=O)c3ccncc3)C2=O)ccc1O	none
CCN(CC)c1ccc2nc3ccccc3[n+](CC)c2c1	M1 antag 69
Cc1nc2ccc(NC(=O)c3cc([N+](=O)[O-])cc([N+](=O)[O-])c3Cl)cc2s1	none
COc1ccc(C2=NOC(C(=O)NCc3cccs3)C2)cc1 (configuration not stated)	M1 antag 55.7
Cc1ccc(S(=O)(=O)c2nnn3c2nc(NC2CCN(Cc4ccccc4)CC2)c2ccccc23)cc1C	M1 antag 74.8
Cc1ccc(S(=O)(=O)N2CCCC2CNC(=O)C(=O)NCc2cccs2)cc1 (configuration not stated)	none
C[C@@H]1CC=C[C@H]2[C@H]1C(=O)N(Cc1ccccc1)[C@H]2c1ccc2ccccc2c1Br	M5 PAM 22
Cn1c2ccccc2c2cc(/C=N/NC(=O)c3cc(O)cc(O)c3)ccc21	none
Cc1nc2c(-c3ccc(F)cc3)cnn2c(N)c1-c1ccccc1	none
Cc1cccc(N(C(=O)CNC(=O)c2ccco2)C(C(=O)NCC2CCCO2)c2ccccc2)c1 (configuration not stated)	M1 antag 23
O=C(NCCO)c1cccc(-c2ccc3nncn3c2)c1	none
CCC1=Nc2cc(C(=O)O)ccc2Sc2ccc(Cl)cc21	none
Cc1ccc(-n2sc3cc(F)ccc3c2=O)c(C)c1	M1 ag 18
CCOc1ccc(NC(=O)NCCCn2c(C)nc3cc(C)c(C)cc32)cc1	M1 antag 46
COC(=O)c1ccc(S(=O)(=O)N2CCOCC2)o1	none
O=C(Nc1ccc2c(c1)OCO2)C1CCN(Cc2cc3c(cc2O)OCO3)CC1	none
O[C@H]1CN(CC2CCCCC2)[C@@H](c2ccc(Cl)cc2)C[C@@H]1n1cc(C2CC2)nn1	M1 antag 36.7
CCOc1ccc(NS(=O)(=O)c2ccc(C(=O)N3CCCCCC3)cc2)cc1	M1 ag 22
COc1cccc(-c2ccc(NC(=O)C3CCCN(Cc4cccc(C)n4)C3)cc2)c1 (configuration not stated)	M1 antag 53
CC1CCN(c2nc3ccc(C(=O)N4CCN(Cc5ccc6c(c5)OCO6)CC4)cc3s2)CC1	M1 antag 29
O=C(COc1ccc(S(=O)(=O)N2CCOCC2)cc1)NCc1ccccc1	M1 antag 29.2
O=C(CN1C(=O)CCC1=O)Nc1cccc(NC(=O)CN2C(=O)CCC2=O)c1	M5 PAM 19.3
CCN(CC)C(=O)C12CC3CC(CC(Cl)(C3)C1)C2	none
COc1ccc(NS(=O)(=O)c2cccc(C(=O)N3CCCCCC3)c2)cc1	none
O=C(O)c1cc(N/N=C/c2cccnc2)ccc1Cl	none
C/C(=N/OC(=O)c1c(-c2c(Cl)cccc2Cl)noc1C)c1cnccn1	M1 antag 76.5
O=C(/C=C/c1ccc(F)cc1)NC(=S)Nc1ccccc1C(=O)NC1CCCCC1	M5 PAM 21
CS(=O)(=O)N(Cc1ccc(C(=O)NN=C2CCCC2)cc1)c1ccccc1	none
O=C(NCCc1c[nH]c2ccccc12)c1c(Cl)nc2sccn12	none
CCCCCCCCCCC[N+](C)(C)CC/C=C1/c2ccccc2Sc2ccc(Cl)cc21	M5 antag 82.2, M1 antag 99.4
O=C(CCc1nnc(CCCc2ccccc2)o1)NCCCC1CCCC1	none
Cc1ccc(CNC(=O)C(NS(=O)(=O)c2cccc3nsnc23)C(C)C)cc1 (configuration not stated)	M5 antag 30.1
COc1ccc(/C=N/NC(=O)c2nnn(-c3nonc3N)c2-c2cccs2)cc1OC	none
Cc1ccc(NS(=O)(=O)c2ccc(C(=O)N3CC(C)OC(C)C3)cc2)cc1 (configuration not stated)	M1 ag 39, CHRM5 agonist 31
Cc1ccc(NC(=O)c2cc(-c3ccc(C)c(C)c3O)n[nH]2)cc1C	none
OCC1(Cc2ccccc2)CCCN(Cc2cn[nH]c2-c2ccccc2)C1 (configuration not stated)	M5 antag 31.6
C=C1C(=O)[C@]23C[C@H]1CC[C@H]2[C@]1(C)[C@@H](OC(C)=O)CC[C@@](C)(C(=O)OC)[C@H]1C[C@@H]3OC(C)=O	none
CC(C)CNC(=O)Cn1nc(C(F)(F)F)c2c1CCCC2	none
COc1ccc(CNC(=O)C2=C(C)C(=O)OC23CCC(C)CC3)cc1 (configuration not stated)	none
COc1cc(Br)cc(CN2CCN(C/C=C/c3ccccc3)CC2)c1O	M1 antag 96
O=C(NCc1cccc(Cl)c1)c1ccc2ccccc2n1	none
CO/N=C/c1ccc(N2CCN(C(=O)c3ccc(Cl)cc3Cl)CC2)c([N+](=O)[O-])c1	M1 antag 24
COc1ccccc1NS(=O)(=O)c1cccc(NC(=O)Nc2cccc(Cl)c2)c1	M5 antag 59
O=C(O)C1C2OC(C(Br)C2Br)C1C(=O)O (configuration not stated)	none
COc1ccc(/C=C/c2ccc3ccccc3[n+]2C)cc1OC	none

Compound activity deposited in PubChem BioAssay by The Scripps Research Institute Molecular Screening Center.
